Experimental data pooled from the literature.
Compare with care: the assays were run in different laboratories.
Target: Tyrosine-protein kinase Srms (SRMS, Homo sapiens, UniProt Q9H3Y6)

| SMILES | observed | mode | method | tested at | quantity | result |
| --- | --- | --- | --- | --- | --- | --- |
| CC(C)(C)c1nc2c(s1)c1nc(N)ncc1c1ccc(NS(=O)(=O)c3c(F)cccc3F)c(F)c12 | enzyme activity | inhibitor | radiometric | 1 µM | remaining activity | 70% |
| N#CCCc1ccc2c(c1)-c1[nH]c3ccc([N+](=O)[O-])cc3c1CC(=O)N2 | cell-free assay | – | – | 0.5 µM | remaining signal | 78.6% |
| O=C(Nc1ccc(Oc2ccc(F)cc2)cc1)N1CCc2ncccc2[C@H]1c1ccc(F)cc1 | cell-free assay | – | competition with immobilised ligand | 1 µM | remaining binding | 94% |
| Cc1ccc(C(=O)NCc2ccsc2)cc1C#Cc1cn(C(C)C)c2ncnc(N)c12 | enzyme activity | inhibitor | – | 1 µM | activity vs control | 31% |
| C[C@H](c1ccnc(Nc2nc3ccc(-c4cc(N(C)C)ncn4)cc3[nH]2)c1)N1CCN(C(=O)CC(F)(F)F)CC1 | cell-free assay | – | competition with immobilised ligand | 0.1 µM | remaining binding | 97% |
| C[S+]([O-])c1ccc(-c2nc(-c3ccncc3)c(-c3ccc(F)cc3)[nH]2)cc1 (stereo not drawn) | cell-free assay | – | – | 0.5 µM | remaining signal | 102% |
| Nc1ncnc2occ(-c3ccc(NC(=O)Nc4cc(C(F)(F)F)ccc4F)cc3)c12 | cell-free assay | inhibitor | – | 20 µM | remaining signal | 0.8% |
| CNC(=O)c1cc2c(Oc3ccc(NC(=O)C4(C(=O)Nc5ccc(F)cc5)CC4)cc3)ccnc2cc1OC | enzyme activity | inhibitor | radiometric | 1 µM | inhibition | 97% |
| CC(C)(O)[C@H]1CC[C@H](Nc2ccc3ncc(-c4cccc(C(F)(F)F)c4)n3n2)CC1 | enzyme activity | inhibitor | – | 1 µM | remaining activity | 96.5% |
| COc1cc2ncnc(Nc3ccc(Oc4ccccc4)cc3C)c2cc1OC | enzyme activity | inhibitor | – | 1 µM | inhibition | 84% |
| O=C(Nc1cnn(-c2csc(C(=O)NC3COC3)c2)c1)Nc1c(F)cccc1Cl | enzyme activity | inhibitor | – | 5 µM | remaining activity | 105% |
| C[C@H](c1ccc(F)cc1)N(Cc1cccc(C(=O)O)c1)C(=O)c1cnc2ccccc2c1 | cell-free assay | – | competition with immobilised ligand | 1 µM | remaining binding | 100% |
